Test [1] has as its target Histamine H1 receptor (Cavia porcellus) (UniProt P31389). The test is described as follows: Partial agonist activity at H1R in guinea pig ileum assessed as inhibition of histamine-induced muscle contraction after 15 mins. In kind it is functional, tissue-based. A digest of the protocol:
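Isolated guinea-pig ileum, contraction induced by histamine; test ligand incubated 15 min before the histamine response.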

Test [2] addresses T1, Histamine H4 receptor (Homo sapiens, UniProt Q9H3N8). The test can be described thus: Inverse agonist activity at human H4R expressed in Sf9 cells co-expressing RGS19, Galphai2 and Gbeta1gamma2 assessed as […] of [35S]GTPgammaS binding. In kind it is functional.
Test [3] addresses T1, Histamine H4 receptor. The test is described as follows: Displacement of [3H]histamine from human H4R expressed in Sf9 cells co-expressing RGS19, Galphai2 and Gbeta1gamma2 after 60 mins by liquid scintillation counting. In general terms: Displacement assays read how much labelled ligand stays bound in the presence of the test substance.
Test [4] has as its target T1, Histamine H4 receptor. The test is described as follows: Inverse agonist activity at human H4R expressed in Sf9 cells co-expressing RGS19, Galphai2 and Gbeta1gamma2 assessed as […] of [35S]GTPgammaS binding relative to histamine. In kind it is functional. On the technique in general: GTPγS is a poorly hydrolysed GTP analogue; its binding reports G protein activation.

Test [5] deals with Histamine H1 receptor (Homo sapiens, UniProt P35367). The test is described as follows: biochemical. In kind it is cell-based, Sf9.
In test [6] the target is Histamine H1 receptor (Cavia porcellus, UniProt P31389). The test is described as follows: Antagonist activity at H1R in guinea pig ileum assessed as inhibition of histamine-induced muscle contraction after 15 mins. The settings on record: read-out: pA2 (converted). In kind it is functional, tissue-based.
Test [7] concerns the target T1, Histamine H4 receptor. The test can be described thus: Partial agonist activity at human H4R expressed in Sf9 cells co-expressing RGS19, Galphai2 and Gbeta1gamma2 assessed as stimulation of [35S]GTPgammaS binding. In kind it is functional.
Test [8] addresses T1, Histamine H4 receptor. The test is described as follows: Partial agonist activity at human H4R expressed in Sf9 cells co-expressing RGS19, Galphai2 and Gbeta1gamma2 assessed as stimulation of [35S]GTPgammaS binding relative to histamine. In kind it is functional.

These results are taken from ChEMBL document CHEMBL1909509, “Mepyramine-JNJ7777120-hybrid compounds show high affinity to hH(1)R, but low affinity to hH(4)R” (Bioorg Med Chem Lett, 2011).

Active and inactive are the calls of the source. The rule behind the calls is not given here.

Sequence of Histamine H1 receptor (Homo sapiens, UniProt P35367) (P35367 whole entry): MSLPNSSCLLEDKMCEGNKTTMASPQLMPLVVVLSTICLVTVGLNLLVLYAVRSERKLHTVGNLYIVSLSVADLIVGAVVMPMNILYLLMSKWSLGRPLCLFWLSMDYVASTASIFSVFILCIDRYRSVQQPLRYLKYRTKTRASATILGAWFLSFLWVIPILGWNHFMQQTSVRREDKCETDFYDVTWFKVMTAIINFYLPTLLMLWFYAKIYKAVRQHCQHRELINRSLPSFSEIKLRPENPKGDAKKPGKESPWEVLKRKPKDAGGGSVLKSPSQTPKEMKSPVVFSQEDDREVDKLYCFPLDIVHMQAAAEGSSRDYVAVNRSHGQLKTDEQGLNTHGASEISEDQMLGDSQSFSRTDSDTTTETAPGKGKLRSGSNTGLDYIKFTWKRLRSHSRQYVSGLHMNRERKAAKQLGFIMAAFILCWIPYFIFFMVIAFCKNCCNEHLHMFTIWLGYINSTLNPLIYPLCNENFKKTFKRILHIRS
T1 sequence (Q9H3N8 whole entry): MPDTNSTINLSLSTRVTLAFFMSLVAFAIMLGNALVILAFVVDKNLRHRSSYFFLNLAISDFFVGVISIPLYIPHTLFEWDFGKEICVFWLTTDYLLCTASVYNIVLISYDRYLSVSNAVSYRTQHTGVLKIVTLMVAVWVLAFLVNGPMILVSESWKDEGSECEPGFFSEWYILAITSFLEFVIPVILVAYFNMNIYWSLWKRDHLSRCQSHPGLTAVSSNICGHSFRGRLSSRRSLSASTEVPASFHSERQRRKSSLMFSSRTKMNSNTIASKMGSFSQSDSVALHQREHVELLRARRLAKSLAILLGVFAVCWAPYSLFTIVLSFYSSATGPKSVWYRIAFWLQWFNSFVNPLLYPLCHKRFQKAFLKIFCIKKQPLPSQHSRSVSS
Sequence of Histamine H1 receptor (Cavia porcellus, UniProt P31389) (P31389 whole entry): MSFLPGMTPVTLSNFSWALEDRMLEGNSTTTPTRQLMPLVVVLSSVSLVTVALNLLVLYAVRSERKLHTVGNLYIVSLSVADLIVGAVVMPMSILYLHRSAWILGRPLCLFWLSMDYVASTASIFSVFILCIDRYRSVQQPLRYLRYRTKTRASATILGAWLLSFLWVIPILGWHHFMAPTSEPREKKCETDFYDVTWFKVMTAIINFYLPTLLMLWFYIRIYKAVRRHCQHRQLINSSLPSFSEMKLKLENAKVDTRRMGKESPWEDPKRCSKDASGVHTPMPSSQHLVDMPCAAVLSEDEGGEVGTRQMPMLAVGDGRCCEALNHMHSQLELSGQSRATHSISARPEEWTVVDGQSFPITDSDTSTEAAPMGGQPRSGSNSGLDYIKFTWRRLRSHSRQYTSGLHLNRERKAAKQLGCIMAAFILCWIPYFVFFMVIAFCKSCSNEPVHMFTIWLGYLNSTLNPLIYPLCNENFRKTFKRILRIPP
Sequence of Histamine H1 receptor (Cavia porcellus) (P31389 whole entry): as above

Regarding `COc1ccc(CN(CCN(C)CCN2CCN(C(=O)c3cc4ccccc4[nH]3)CC2)c2ccccn2)cc1`, in test [1], the inhibition entry was “inactive”. In addition, the EC50 on Histamine H4 receptor [2] is above 100000 nM. For the same compound, the figures for the Ki at Histamine H4 receptor [3] and on Histamine H1 receptor [5] were 8910 nM and 7.08 nM, respectively. Besides, the Emax on Histamine H4 receptor [4] was below -1%. The Kb on Histamine H1 receptor [6] is 4.9 nM.
Turning to `COc1ccc(CN(CCN[C@H]2CCN(C(=O)c3cc4ccccc4[nH]3)C2)c2ccccn2)cc1`, the inhibition entry in test [1] is “inactive”. The Ki at Histamine H4 receptor [3] is 27500 nM; on Histamine H1 receptor [5] it was 457 nM. At Histamine H1 receptor [6], the Kb is 8.51 nM.
`COc1ccc(CN(CCN(C)CC(C)Nc2ccc3[nH]c(C(=O)N4CCN(C)CC4)cc3c2)c2ccccn2)cc1` (racemic): the inhibition result in test [1] is “inactive”. Moreover, the Ki at Histamine H4 receptor [3] was 14100 nM; on Histamine H1 receptor [5], 214 nM. The Kb on Histamine H1 receptor [6] is 12.6 nM.
For the compound `COc1ccc(CCN2CCC(Nc3nc4ccccc4n3Cc3ccc(F)cc3)CC2)cc1` [ASTEMIZOLE], on Histamine H4 receptor [3], the Ki is 7940 nM.
With `O=C(c1cc2ccccc2[nH]1)N1CCN(CCN2CCC(Nc3nc4ccccc4n3Cc3ccc(F)cc3)CC2)CC1`, the Ki on Histamine H4 receptor [3] was 10500 nM; on Histamine H1 receptor [5], 5.5 nM.
On to `COc1ccc(CN(CCN2CCN(C(=O)c3nc4ccccc4[nH]3)CC2)c2ccccn2)cc1`, for which the inhibition entry in test [1] is “inactive”. Also, the Ki was 22400 nM at Histamine H4 receptor [3] and 603 nM on Histamine H1 receptor [5]. Besides, the Kb on Histamine H1 receptor [6] is 7.24 nM.
Taken in the same sequence, the figures for `COc1ccc(CN(CCN(C)CCN2CCN(C(=O)c3cc4cc(Cl)ccc4[nH]3)CC2)c2ccccn2)cc1` were “inactive”, 6760 nM, 100 nM and 7.59 nM.
Taken in the same sequence, the figures for `COc1ccc(CN(CCN2CCN(C(=O)c3cc4cc(Cl)ccc4[nH]3)CC2)c2ccccn2)cc1` were “inactive”, 15800 nM, 776 nM and 20.4 nM.
With `O=C(c1cc2ccccc2[nH]1)N1CCN(CCOC(c2ccccc2)c2ccccc2)CC1`, the inhibition result in test [1] was “inactive”. Moreover, the results for the Ki on Histamine H4 receptor [3] and at Histamine H1 receptor [5] were 17800 nM and 224 nM, respectively.
Regarding `COc1ccc(CN(CCN2CCN(C(=O)c3cc4ccccc4[nH]3)CC2)c2ccccn2)cc1`, the inhibition result in test [1] is “inactive”. In addition, the Ki at Histamine H4 receptor [3] is 5890 nM; on Histamine H1 receptor [5], 170 nM. In addition, at Histamine H1 receptor [6], the Kb was 10.7 nM. In addition, the concentration for a half-maximal effect (EC50) on Histamine H4 receptor [7] was 105000 nM. Further, the Emax at Histamine H4 receptor [8] turned out to be 88%.
Take `CN1CCN(C(=O)c2nc3ccccc3[nH]2)CC1`: on Histamine H4 receptor [3], the Ki is 288 nM.

A word on the EC50: it is the concentration at which the effect is half-maximal. One may read the Ki as a dissociation constant, usually derived from enzyme kinetics or from competition with a known ligand. The term Emax denotes the greatest response seen or fitted, relative to the assay's reference.
